# Measles CPE: compounds protecting cells from measles virus cytopathic effect, primary screen, measles RdRp inhibitor project, single point, MLSMR library, absorbance; 140,000 compounds, 1.5% hits; protection (pct of control), % at 4 µM; Measles virus-infected cells, CPE protection; in the data active means protection mostly above about 24%, no sharp cut-off; inactive means mostly below about 26%
# Yeast life ext: compounds extending yeast replicative lifespan, primary screen, S. cerevisiae, OD615. S. cerevisiae growth with nicotinamide; deaD strain in restrictive glucose medium. 130,000 compounds, 0.68% hits. inhibition of the nicotinamide effect, % at 10 µM;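 active means inhibition above a set limit, placed 3 SD over the median of all compounds, cut at about 26% in these data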;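 further: 0% = nicotinamide-treated wells and 100% = cells grown without nicotinamide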
#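 Buffer or medium: CSMM-D glucose medium, restrictive; test system: modified budding yeast, DeaD strain; compound: single dose 10 µM compound, 0.25% DMSO; schedule: culture preincubation 4 h, compound exposure 48 h, both 30 °C; detection: optical density (absorbance) at 615 nm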
# sEH inhibitor: soluble epoxide hydrolase inhibitors, primary screen, biochemical, human sEH; Bifunctional epoxide hydrolase 2 (Homo sapiens), P34913; recombinant human sEH enzymatic activity assay; inhibition, % at 2 µM; 91,000 compounds, 0.34% hits; AID 707, 2007; in the data active means inhibition above about 80%
# Target sequence (P34913 whole entry, looked up): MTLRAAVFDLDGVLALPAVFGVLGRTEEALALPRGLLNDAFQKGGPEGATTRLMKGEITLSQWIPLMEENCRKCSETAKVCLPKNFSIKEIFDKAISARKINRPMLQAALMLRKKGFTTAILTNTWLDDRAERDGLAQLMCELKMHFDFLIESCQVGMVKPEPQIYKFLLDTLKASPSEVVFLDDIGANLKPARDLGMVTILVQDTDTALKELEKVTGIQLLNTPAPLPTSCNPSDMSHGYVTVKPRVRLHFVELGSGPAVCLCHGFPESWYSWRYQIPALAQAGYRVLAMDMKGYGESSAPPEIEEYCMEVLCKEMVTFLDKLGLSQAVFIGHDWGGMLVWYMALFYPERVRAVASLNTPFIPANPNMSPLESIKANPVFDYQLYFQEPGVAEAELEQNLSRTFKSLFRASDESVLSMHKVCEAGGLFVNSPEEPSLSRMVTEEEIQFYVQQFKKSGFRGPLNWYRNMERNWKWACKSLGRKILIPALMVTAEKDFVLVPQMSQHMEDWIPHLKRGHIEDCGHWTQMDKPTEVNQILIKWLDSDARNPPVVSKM
# BB579 growth dn: growth inhibitors of yeast BB579 in restrictive medium, primary screen, yeast lifespan-shortening project, S. cerevisiae. OD615, 48 h. inhibition, % at 10 µM. 140,000 compounds, 0.51% hits;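 active means inhibition above a set limit, 3 SD over the mean compound inhibition, cut at about 44% in these data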
#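 Test system: S. cerevisiae DeaD strain BB579 yeast; Medium: restrictive CSMM-D medium; Compound: one dose, 10 µM compound with 0.25% DMSO; Incubation: 4 h cell preincubation, 48 h compound exposure, 30 °C humidified; Signal: OD at 615 nm; Benchmarks: amphotericin B at 10 µg/mL as positive control.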
# sEH act: soluble epoxide hydrolase activators, primary screen, biochemical, human sEH; purified human sEH enzymatic activity, activator screen; activation, % at 2 µM; 91,000 compounds, 0.04% hits; AID 717, 2007; in the data active means activation above about 37%
# sdo1 growth: growth rescue of sdo1-depleted yeast, primary screen, S. cerevisiae, bone marrow failure model; S. cerevisiae sdo1-depleted JHY4D growth rescue, OD600 30 h; stronger effect = higher value; pdr5 snq2 efflux-pump mutant strain; z-score at 10 µM; 140,000 compounds, 0.21% hits; AID 817, 2007;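 active means z-score above 3 at both the 24 hr and the 30 hr optical density reads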;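 further: z-score against mean and SD of all compound wells on the same plate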
# Active calls of the source: *; x = no result given; [ ] = remark or other dose. The list is not random: actives were taken first. Their share in the collection is about 3%.
SMILES,Measles CPE,Yeast life ext,sEH inhibitor,BB579 growth dn,sEH act,sdo1 growth
CC(C)n1c(SCC(=O)Nc2ccccc2)nc2c1c(=O)n(C)c(=O)n2C,30,x,-5,2,7,0.4
COc1ccc(C2=NC(c3ccccc3)CO2)cc1 (stereo not drawn),14,12,x,-19,x,-0.2
O=C(/C(=C/c1ccccc1)c1ccccc1)N1CCCCC1,2,1,0,-22,-2,-0.39
OCCNc1nc2ccccc2n1CCN1CCCCC1,47*,x,4,6,-4,2.2
CCCCNC(=S)NNC(=O)c1ccco1,13,x,9,-8,-7,2.8
COc1cc(CCN2C(=O)N[C@@H](CCc3ccccc3)C(C(C)=O)=C2C)cc(OC)c1OC,29*,0,x,-2,x,1.1
CC(C)CN(CC(C)C)C(=O)C12CCC(C)(C(=O)O1)C2(C)C (stereo not drawn),1,x,-12,-44,11,-0.11
Cc1cccc(-c2nnc3sc(-c4ccccc4C)nn23)c1,6,-8,x,44*,x,-3.1
CSc1ccccc1NC(=O)CO/N=C(\C)c1cc2ccccc2o1,10,-7,x,-9,x,-0.22
CCCN(CCC)c1ncnc2c1cnn2-c1ccc(OC)cc1,92*,-21,-11,-65,10,-0.67
CCCc1[nH][nH]c(=O)c1C(c1cccc(Cl)c1)C(C#N)C#N (stereo not drawn),19,17,16,-58,-16,-0.46
O=C(CN1CCN(c2ccccc2)CC1)Nc1ccccc1C(F)(F)F,32*,-6,5,-17,-7,-1.2
CCCCNC1C(CC)C(CCC)C(C#N)(C#N)C1(C#N)C#N (stereo not drawn),23,-9,-48,-32,44*,-1.3
COc1ccccc1OCC(=O)N/N=C1/SCC(=O)N1Cc1ccccc1,2,-5,-9,35,12,-0.71
Cc1ccc2oc(-c3cccc(NC(=S)NC(=O)/C=C/c4ccco4)c3)nc2c1,7,-11,8,-49,-6,-1.9
Oc1ccc2ccccc2c1C=NC12CN3CCN(CN(C3)C1)C2,12,27,8,-47,-10,0.15
O=C(Nc1nc(-c2ccc(Cl)s2)cs1)c1ccncc1,58*,-5,-2,1,2,0.67
O=C1CC(=O)C(n2cncn2)C(c2ccc(Cl)cc2Cl)C1 (stereo not drawn),22*,-11,x,-52,x,1.4
O=C(N/N=C1\CC2CC=CC12)c1ccc(COc2ccccc2)cc1 (stereo not drawn),32,-4,x,54*,x,-0.55
Cn1ncc(Br)c1C(=O)OCC(=O)Nc1nc(-c2ccccc2)cs1,35*,x,-14,5,14,-0.93
O=[N+]([O-])c1c(C(Cl)Cl)nn(-c2ccccc2)c1N1CCCC1,x,45*,-4,-43,5,-2.4
CCCn1c(N)c(C(=O)CSc2nnnn2-c2ccc(O)cc2)c(=O)n(C)c1=O,11,0,-14,-35,16,0.74
O=C(Nc1nc(-c2ccccn2)cs1)c1ccc(Br)s1,3,-29,8,99*,-8,-2.2
CC(NS(C)(=O)=O)C(c1cccs1)N1CCN(Cc2ccccc2)CC1 (stereo not drawn),31*,-9,x,-38,x,1.2
COc1ccc(CCNC(=O)Cn2nnc(-c3ccccc3F)n2)cc1OC,6,-11,12,-20,-10,0.07
SMILES,Measles CPE,Yeast life ext,sEH inhibitor,BB579 growth dn,sEH act,sdo1 growth
O=C(CN1C(=O)COc2ccccc21)N1CCc2ccccc2C1,5,x,4,-18,-4,0.08
COc1ccc(N2CCN(Cc3nc4ccccc4n3C)CC2)cc1,37*,6,x,-21,x,0.11
CCN(Cc1ccncc1)C(=O)C1CCN(S(=O)(=O)c2cccs2)CC1,17,-5,-2,-29,5,1
CCCSc1nnc(NC(=O)Nc2ccc(F)cc2)s1,43*,5,x,-38,x,-0.92
Cc1nc(NC(=O)/C=C/c2ccccc2)n[nH]1,9,11,x,-30,x,-1.2
COc1ccccc1NC(CC(=O)c1ccccc1)C(=O)OCC(=O)c1ccc(F)cc1 (stereo not drawn),5,0,x,-31,x,-0.91
CCN(CC)c1ccc(N2C(=O)/C(=C/c3cccnc3)SC2=S)cc1,7,-8,8,-43,-8,0.36
CCc1ccc(CC2S/C(=C(\C#N)C(C)=O)NC2=O)cc1 (stereo not drawn),31,44*,-7,-3,8,2.7
CCc1ccccc1N/C(=N\S(=O)(=O)c1ccccc1)C(F)(F)F,15,30*,x,-6,x,0.79
Cc1cc(NC(=O)CSc2nc3sc(C)c(C)c3c(=O)n2C2CCCC2)no1,2,-11,-6,-39,10,0.93
Cc1c(NC(=O)c2ncn[nH]2)cccc1-c1nc2ccccc2s1,x,0,x,-6,x,0.6
CN(C)CCNC=C(C(=O)Nc1ccc(Cl)cc1Cl)C(=O)Nc1ccc(Cl)cc1Cl,12,-21,-10,99*,13,-2.2
Cc1ccc(C)c(N2CCN(S(=O)(=O)c3c(C)noc3/C=C/N(C)C)CC2)c1,5,36*,x,-15,x,0.66
N#Cc1cc2c(nc1SCC(=O)Nc1sc3c(c1C#N)CCC3)CCCCCC2,23,-5,-3,-46,2,-1.2
Cc1cccc(OCC(=O)N/N=C/c2cc([N+](=O)[O-])ccc2N2CCOCC2)c1,21,-1,x,-49,x,-0.83
Cc1cccc(NC(=O)CSc2nnc(CSc3nc(C)cc(C)n3)n2Cc2ccco2)c1,9,-4,0,-49,2,-1.1
O=C(Cn1nc(Cl)nc1Cl)c1cc2ccccc2oc1=O,2,42*,-9,-29,9,-1.6
CCc1cc2c(SCC(=O)O)ncnc2s1,14,0,-6,-31,4,-0.28
COC(=O)Nc1ccc2ncn(C)c(=O)c2c1,12,-7,x,4,x,-0.32
C/C(=N\NC(=O)c1cccnc1)c1c(O)cc(C)oc1=O,7,42*,x,-22,x,0.49
O=[N+]([O-])c1ccc(N/N=C/c2ccc[nH]2)cc1,5,-6,x,87*,x,-1.2
Cc1[nH]n(-c2ccc([N+](=O)[O-])cc2)c(=O)c1C=NCCN1CCN(C(=O)c2ccccc2)CC1,4,-3,-7,-50,6,-0.13
Cn1c(CCCCCN)nc2ccccc21,7,30*,-6,-1,6,1.6
CCOC(=O)CSc1nc2cc(C(=O)N3CCC(C(N)=O)CC3)ccc2c(=O)n1-c1ccccc1,1,-4,2,-77,-1,0.9
